We go through one sequence from paper PMC11533547 (Poultry Science, 2024).

One series relates to DT40 cells. The experiment in a line: MTT cell viability assay. In kind it is cell-based, chicken. The settings on record: 10 to 500 nM peptide, 24 h, OD450.
A further series deals with T1, chicken PD-1 protein (Gallus gallus, UniProt A0A1L1RYS1).
T1 sequence (A0A1L1RYS1 1-304): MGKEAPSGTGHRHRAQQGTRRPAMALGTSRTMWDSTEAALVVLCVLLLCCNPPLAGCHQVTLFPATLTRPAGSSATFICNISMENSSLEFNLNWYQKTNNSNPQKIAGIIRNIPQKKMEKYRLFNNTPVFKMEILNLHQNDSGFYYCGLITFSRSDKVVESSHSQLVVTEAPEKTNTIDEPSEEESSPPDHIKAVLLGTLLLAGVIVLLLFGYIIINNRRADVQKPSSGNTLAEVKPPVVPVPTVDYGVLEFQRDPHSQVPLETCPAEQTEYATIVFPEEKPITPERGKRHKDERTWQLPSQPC
Nature of the series: MST affinity of peptides for chicken PD-1 protein. In kind it is binding. An outline of the steps: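 Chicken PD-1 protein labelled with a BLUE-NHS amine-reactive dye, then mixed in equal volumes with each peptide from a 2-fold dilution series in PBS (pH 7.4), 1800 to 0.054 nM. Incubated about 5 min, loaded into standard capillaries and read at once by microscale thermophoresis. Chicken PD-L1 protein (100 nM) as positive control. KD reported as the mean of 3 independent experiments.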

No end group written: not given here.

For the sequence DAGLYHCLIEYGGADYKTINLK [gDK2-3], the “cell viability (cytotoxicity)” value with DT40 cells was “no significant effect on cell viability”. The sequence further registered a Kd on chicken PD-1 protein of 9.73 nM.
